Calls of active or inactive are those of the source. The rule behind the calls is not given here.
Assays:
[1] = system: L02; assay: Cytotoxicity against human LO2 cells assessed as cell viability at 20 uM measured after 24 hrs by MTT assay; format: cell-based; conditions: l02, 24 h
How it was run: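 LO2 human liver cells (1.5–5 × 10^3 per well) seeded overnight, then exposed to compound for 24 h. MTT (5 mg/mL stock) added for 2–4 h at 37 °C. Formazan dissolved in DMSO and absorbance read at 570 nm. Three replicate experiments.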

[2] = system: RAW264.7; assay: Antiinflammatory activity in mouse RAW264.7 cells assessed as LPS-induced nitric oxide level at 20 uM preincubated for 1 hr followed by LPS treatment and measured after 23 hrs by Griess reagent based assay (reference value: 96.06 to 102.81%); format: functional
How it was run: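 RAW264.7 cells seeded at 1 × 10^5/mL and left overnight. Compound (20 μM) added 1 h before LPS at 1 μg/mL, then 23 h more incubation. Nitrite in supernatant read with Griess reagent at 540 nm and expressed as NO relative to the LPS-only wells (%).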

[3] = system: RAW264.7; assay: Inhibition of MCP-1 mediated chemotaxis in mouse RAW264.7 cells at 20 uM measured after 3 hrs by light microscopic analysis relative to control; format: functional; conditions: for inhibition at 20 µM: RAW264.7, 3 h
How it was run: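 RAW264.7 cells serum-starved for 3 h, then placed in the upper Transwell chamber in 0.5% BSA medium with compound (20 μM) or DMSO. Lower chamber held 200 ng/mL MCP-1. After 3 h at 37 °C, migrated cells fixed, crystal violet-stained and counted in randomly chosen fields. Inhibitory rate = 1 − N1/(N1+N2); three chambers per condition.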

[4] = system: Mus musculus; assay: Antiinflammatory activity in mouse model of Con-A induced autoimmune hepatitis assessed as decrease in serum ALT level at 100 mg/kg, ip measured after 12 hrs relative to control; format: functional; design: scale not given: the % may be the effect or the level left
How it was run: (§1)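 Female BALB/c mice, 6–8 weeks old, SPF housing. Con A 20 mg/kg given i.v., then compound 100 mg/kg i.p. in 40% PEG 400/60% saline; model group received vehicle. Killed at 12 h. Plasma ALT and AST measured on an automatic analyzer. Mean ± SD, n=5; ANOVA with Tukey's test.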

[5] = species: Mus musculus; assay: Hepatoprotective activity in mouse model of Con-A induced autoimmune hepatitis assessed as reduction in Con-A induced CD4-positive cells infiltration by […] microscopic analysis; format: functional, organism-based
How it was run: (§2)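 Livers collected 12 h after Con A 20 mg/kg i.v. plus compound 100 mg/kg i.p. Tissue formalin-fixed, paraffin-embedded and cut into 4–5 μm sections. Sections stained with H&E for light microscopy; further sections immunostained for CD4, CD11b and F4/80 and imaged by fluorescence microscopy.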

[6] = system: RAW264.7; assay: Antiinflammatory activity against mouse RAW264.7 assessed as decrease in Con-A induced […] IL-10 expression level at 1 uM measured after 22 hrs by RT-PCR analysis; format: functional, cell-based
How it was run: (§3)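 RAW264.7 macrophages (DMEM, 10% FBS, 37 °C, 5% CO2) pretreated with Con A for 2 h, then compound at 1 μM for a further 22 h. mRNA quantified by SYBR real-time PCR (95 °C 30 s; 40 cycles of 95 °C 5 s, 60 °C 20 s), normalized to GAPDH, run in triplicate; mean ± SD, n=5.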

[7] = system: RAW264.7; assay: Antiinflammatory activity against mouse RAW264.7 assessed as decrease in Con-A induced INF-gamma mRNA expression level at 1 uM measured after 22 hrs by RT-PCR analysis; format: functional, cell-based; how it was run: as §3
[8] = species: Mus musculus; assay: Hepatoprotective activity in mouse model of Con-A induced autoimmune hepatitis assessed as reduction in Con-A induced CD11b-positive cells infiltration by […] microscopic analysis; format: functional, organism-based; how it was run: as §2
[9] = biological target: Transcription factor p65 (Mus musculus) (UniProt Q04207); assay: Inhibition of LPS-induced NF-kappaB p65 translocation in mouse RAW264.7 cells incubated for 22 hrs by DAPI staining based laser scanning confocal microscopic analysis; format: cell-based
Transcription factor p65 (Mus musculus), sequence (Q04207 whole entry): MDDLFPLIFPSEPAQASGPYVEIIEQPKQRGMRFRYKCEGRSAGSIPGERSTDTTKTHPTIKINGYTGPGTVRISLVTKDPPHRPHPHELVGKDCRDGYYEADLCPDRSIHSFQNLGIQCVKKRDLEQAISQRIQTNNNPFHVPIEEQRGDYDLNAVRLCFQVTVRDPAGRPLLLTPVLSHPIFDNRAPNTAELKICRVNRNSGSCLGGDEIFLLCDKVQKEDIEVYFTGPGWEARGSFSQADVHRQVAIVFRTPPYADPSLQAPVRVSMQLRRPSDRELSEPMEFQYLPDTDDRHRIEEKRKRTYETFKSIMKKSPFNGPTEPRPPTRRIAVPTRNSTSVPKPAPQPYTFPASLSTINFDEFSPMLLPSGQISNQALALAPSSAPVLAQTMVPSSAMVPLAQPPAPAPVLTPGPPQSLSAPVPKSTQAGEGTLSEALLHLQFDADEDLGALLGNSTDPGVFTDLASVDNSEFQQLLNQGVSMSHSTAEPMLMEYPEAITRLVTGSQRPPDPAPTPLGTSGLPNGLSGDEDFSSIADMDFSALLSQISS
How it was run: (§4)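 RAW264.7 cells (2×10^4/well) seeded overnight and stimulated for 2 h with Con A (0.6 μM) or LPS (1 μg/mL), then compound at various concentrations for 22 h. Cells fixed in paraformaldehyde, permeabilized with Triton X-100 and blocked in BSA. Stained with anti-p65 and FITC secondary antibody, nuclei with DAPI; imaged by confocal microscopy.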

[10] = system: RAW264.7; assay: Antiinflammatory activity against mouse RAW264.7 assessed as decrease in Con-A induced IL-6 mRNA expression level at 1 uM measured after 22 hrs by RT-PCR analysis; format: functional, cell-based; how it was run: as §3
[11] = biological target: Transcription factor p65 (Mus musculus) (UniProt Q04207); assay: Inhibition of Con A-induced NF-kappaB p65 translocation in mouse RAW264.7 cells incubated for 22 hrs by DAPI staining based laser scanning confocal microscopic analysis; format: cell-based; how it was run: as §4
[12] = species: Mus musculus; assay: Hepatoprotective activity in mouse model of Con-A induced autoimmune hepatitis assessed as decrease in necrosis of hepatocytes by H and E staining based […] microscopic analysis; format: functional, organism-based; how it was run: as §2
[13] = system: RAW264.7; assay: Antiinflammatory activity against mouse RAW264.7 assessed as decrease in Con-A induced TNF-alpha mRNA expression level at 1 uM measured after 22 hrs by RT-PCR analysis; format: functional, cell-based; how it was run: as §3
[14] = system: Mus musculus; assay: Antiinflammatory activity in mouse model of Con-A induced autoimmune hepatitis assessed as of MDSC accumulation at 100 mg/kg by flow cytometry analysis (reference value: 11.31%); format: functional
How it was run: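 Female BALB/c mice given Con A 20 mg/kg i.v. plus compound 100 mg/kg i.p. (PEG 400/saline vehicle), livers taken at 12 h. Liver single-cell suspensions prepared by mechanical disruption and 1 mg/mL collagenase I digestion, with red cells lysed. 1×10^6 cells stained for CD11b and Gr-1; MDSC percentage determined by flow cytometry.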

[15] = system: Mus musculus; assay: Antiinflammatory activity in mouse model of Con-A induced autoimmune hepatitis assessed as decrease in serum AST level at 100 mg/kg, ip measured after 12 hrs relative to control; format: functional; design: scale not given: the % may be the effect or the level left; how it was run: as §1
[16] = species: Mus musculus; assay: Hepatoprotective activity in mouse model of Con-A induced autoimmune hepatitis assessed as reduction in Con-A induced F4/80-positive cells infiltration by […] microscopic analysis; format: functional, organism-based; how it was run: as §2

Row | Structure (SMILES) | Activity [1] | Activity [2] | further results
1 | CC(=O)Nc1cc(-c2ccccc2F)cn2c(C)nnc12 | Non-Toxic | 83.06% | –
2 | CCS(=O)(=O)Nc1cc(-c2cc(Cl)ccc2OCc2ccccc2)cn2c(C)nnc12 | Non-Toxic | 26.01% | inhibition [3]: Active
3 | CC(=O)Nc1cc(-c2cccc(OC(F)(F)F)c2)cn2c(C)nnc12 | Non-Toxic | 49.52% | –
4 | CCS(=O)(=O)Nc1cc(-c2cccnc2OC)cn2c(C)nnc12 | Non-Toxic | 49.93% | –
5 | CC(=O)Nc1cc(-c2ccccc2Cl)cn2c(C)nnc12 | Non-Toxic | 48.41% | –
6 | COc1ncccc1-c1cc(NC(=O)C2CCCCC2)c2nnc(C)n2c1 | Non-Toxic | 49.99% | –
7 | O=C1NC(=O)/C(=C/c2ccc3nccnc3c2)S1 | – | – | inhibition at 20 µM [3]: 40.5%
8 | CCCOc1ccc(Cl)cc1-c1cc(NC(=O)c2ccccc2F)c2nnc(C)n2c1 | Non-Toxic | 77.73% | –
9 | COc1ccc(F)cc1-c1cc(NC(=O)c2c(F)cccc2F)c2nnc(C)n2c1 | Non-Toxic | 61.96% | –
10 | CCCOc1ccc(Cl)cc1-c1cc(NC(C)=O)c2nnc(C)n2c1 | Non-Toxic | 49.05% | –
11 | CCS(=O)(=O)Nc1cc(-c2ccccc2C(F)(F)F)cn2c(C)nnc12 | Non-Toxic | 58.67% | –
12 | COc1ccc(C)cc1-c1cc(NC(C)=O)c2nnc(C)n2c1 | Non-Toxic | 58.83% | –
13 | CCS(=O)(=O)Nc1cccc(-c2cc(NS(=O)(=O)CC)c3nnc(C)n3c2)c1 | Non-Toxic | 41.19% | –
14 | CCOc1ccc(C)cc1-c1cc(NC(C)=O)c2nnc(C)n2c1 | Non-Toxic | 32.07% | –
15 | CCOc1ccc(C(=O)Nc2cc(-c3cc(F)ccc3OC)cn3c(C)nnc23)cc1 | Non-Toxic | 28.01% | Activity [4]: 65.39%; inhibition at 20 µM [3]: 52.6%; Activity [5]: Active; Activity [6]: Active; Activity [7]: Active; Activity [8]: Active; inhibition [9]: Dose-dependent effect; Activity [10]: Active; Activity [11]: Dose-dependent effect; Activity [12]: Active; Activity [13]: Active; Activity [14]: 8.39%; Activity [15]: 52.52%; Activity [16]: Active
16 | CCS(=O)(=O)Nc1cc(-c2cccc(C(F)(F)F)c2)cn2c(C)nnc12 | Non-Toxic | 27.18% | –
17 | CC(=O)Nc1cc(-c2ccccc2)cn2c(C)nnc12 | Non-Toxic | 44.71% | –
18 | CCS(=O)(=O)Nc1cc(-c2ccccc2)cn2c(C)nnc12 | Non-Toxic | 44.44% | –

Row | Structure (SMILES) | Activity [1] | Activity [2] | further results
19 | CCS(=O)(=O)Nc1cc(-c2ccccc2-c2ccccc2)cn2c(C)nnc12 | Non-Toxic | 62.68% | –
20 | Cc1nnc2c(NC(=O)c3ccc(F)cc3)cc(-c3ccc(Cl)cc3)cn12 | Non-Toxic | 42.88% | –
21 | CC(=O)Nc1cc(-c2ccccc2C(F)(F)F)cn2c(C)nnc12 | Non-Toxic | 42.36% | –
22 | CCS(=O)(=O)Nc1cc(-c2ccccc2OCc2ccccc2)cn2c(C)nnc12 | Non-Toxic | 72.57% | –
23 | CCS(=O)(=O)Nc1cc(-c2ccccc2Cl)cn2c(C)nnc12 | Non-Toxic | 152.42% | –
24 | CC(=O)Nc1cc(-c2ccccc2-c2ccccc2)cn2c(C)nnc12 | Non-Toxic | 49.03% | –
25 | CC(=O)Nc1cc(-c2ccc(CN3CCOCC3)cc2)cn2c(C)nnc12 | Non-Toxic | 42.4% | –
26 | CCOc1cc(F)ccc1-c1cc(NC(=O)C2CCCCC2)c2nnc(C)n2c1 | Non-Toxic | 37.8% | inhibition [3]: Active
27 | CCOc1cc(F)ccc1-c1cc(NS(=O)(=O)CC)c2nnc(C)n2c1 | Non-Toxic | 34.85% | –
28 | COc1ccc(F)cc1-c1cc(NC(=O)c2ccc(OCc3ccccc3)cc2Cl)c2nnc(C)n2c1 | Non-Toxic | 32.06% | –
29 | CC(=O)Nc1cc(-c2cc(Cl)ccc2OCc2ccccc2)cn2c(C)nnc12 | Non-Toxic | 27.05% | –
30 | COc1cccc(-c2cc(NC(C)=O)c3nnc(C)n3c2)c1 | Non-Toxic | 55.3% | –
31 | Cc1nnc2c(NC(=O)c3cccc(C(F)(F)F)c3)cc(-c3ccc(Cl)cc3)cn12 | Non-Toxic | 30.98% | –
32 | CCS(=O)(=O)Nc1cc(-c2cc(C)ccc2OC)cn2c(C)nnc12 | Non-Toxic | 45.48% | –
33 | CCS(=O)(=O)Nc1cccc(-c2cc(NC(C)=O)c3nnc(C)n3c2)c1 | Non-Toxic | 64.96% | –
34 | COc1ncccc1-c1cc(NC(C)=O)c2nnc(C)n2c1 | Non-Toxic | 54.04% | –
35 | CCOc1cc(F)ccc1-c1cc(NC(C)=O)c2nnc(C)n2c1 | Non-Toxic | 65.85% | –
36 | CCS(=O)(=O)Nc1cccc(-c2cc([N+](=O)[O-])c3nnc(C)n3c2)c1 | Non-Toxic | 26.74% | –
